Reference: ChEMBL document CHEMBL3585317, “Structures and Biological Evaluations of Agelasines Isolated from the Okinawan Marine Sponge Agelas nakamurai” (J Nat Prod, 2015)
Structures can show the parent of a compound that is named as a salt. The source made the active and inactive calls. The calls are words filed in the database; no cut-off is given here.

Tests used:
[1] = Cytotoxicity against human EJ1 cells after 72 hrs by WST1 assay; assay type: functional, cell-based; details: EJ1, 72 h
How it was run: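 1 × 10^4 cells/well seeded, cultured overnight, then exposed to compound 72 h; vehicle control 0.1% EtOH. WST-1 reagent (0.5 mM WST-1, 0.02 mM 1-methoxy-5-methylphenazinium methylsulfate) added, 60 min at 37 °C. Absorbance 438 nm (reference 620 nm). Viability = treated/control absorbance × 100%.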

[2] = tested on: Mycolicibacterium smegmatis; assay: Antimycobacterial activity against Mycobacterium smegmatis NBRC 3207 assessed as inhibition zone at 10 ug/disc after 2 days incubation by paper disc method; assay type: functional; details: for zone of inhibition at 10 µg/disc: NBRC 3207, 48 h, read-out: IZ
How it was run: (§1)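 Disc diffusion: strain grown in Middlebrook 7H9 broth (0.05% polysorbate 80, 0.5% glycerol, 10% OADC) 2 days at 37 °C, adjusted to 1.0 × 10^6 CFU/mL, spread on same medium with 1.5% agar. Sample in CH3OH dried onto 6 mm filter disc, placed on plate, 2 days at 37 °C. Controls: streptomycin sulfate 5 μg/disc, CH3OH.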

[3] = Cytotoxicity against human HuH7 cells after 72 hrs by WST1 assay; assay type: functional, cell-based; details: Huh-7, 72 h
How it was run: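 1 × 10^4 cells/well seeded, cultured overnight, then exposed to compound 72 h; vehicle control 0.1% EtOH. WST-1 reagent (0.5 mM WST-1, 0.02 mM 1-methoxy-5-methylphenazinium methylsulfate) added, 60 min at 37 °C. Viability = treated/control absorbance × 100%.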

[4] = tested on: Mycolicibacterium smegmatis; assay: Antimycobacterial activity against Mycobacterium smegmatis NBRC 3207 assessed as inhibition zone at 20 ug/disc after 2 days incubation by paper disc method; assay type: functional; details: NBRC 3207, 48 h, read-out: IZ; how it was run: as §1
[5] = target: T1, Tyrosine-protein phosphatase non-receptor type 1 (Homo sapiens, UniProt P18031); assay: Inhibition of human recombinant PTP1B using pNPP as substrate assessed as rate of hydrolysis incubated for 10 mins prior to substrate addition measured after 30 mins by microplate reader analysis
T1 sequence (P18031 whole entry): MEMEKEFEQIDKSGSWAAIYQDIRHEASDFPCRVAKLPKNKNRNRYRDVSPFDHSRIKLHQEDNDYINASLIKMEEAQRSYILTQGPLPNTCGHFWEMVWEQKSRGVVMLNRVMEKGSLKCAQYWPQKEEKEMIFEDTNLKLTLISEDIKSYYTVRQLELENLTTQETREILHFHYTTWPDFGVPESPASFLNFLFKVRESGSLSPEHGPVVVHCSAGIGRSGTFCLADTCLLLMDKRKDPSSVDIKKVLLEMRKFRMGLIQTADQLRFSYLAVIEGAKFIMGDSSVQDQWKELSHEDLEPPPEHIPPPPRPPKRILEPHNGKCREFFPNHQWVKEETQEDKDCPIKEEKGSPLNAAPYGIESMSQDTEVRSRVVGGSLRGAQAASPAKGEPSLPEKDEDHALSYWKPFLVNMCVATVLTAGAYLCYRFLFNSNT

Row | Compound | IC50 [5] [µM] | IC50 [1] [µM] | zone of inhibition at 10 µg/disc [2] [mm] | IC50 [3] [µM] | zone of inhibition at 20 µg/disc [4] [mm] | growth inhibition (GI) [2]
1 | C/C(=C\Cn1c[n+](C)c2ncnc(N)c21)CC[C@]1(C)[C@@H](C)CC[C@@]2(C)C(COC(=O)c3cc(Br)c[nH]3)=CCC[C@@H]12 | 15 | 18 | 10 | 26 | 12 | 
2 | CN[C@@H]1[C@H](O[C@H]2[C@H](O[C@H]3[C@H](O)[C@@H](O)[C@H](N=C(N)N)[C@@H](O)[C@@H]3N=C(N)N)O[C@@H](C)[C@]2(O)C=O)O[C@@H](CO)[C@H](O)[C@H]1O [STREPTOMYCIN SULFATE] |  |  | 30 |  |  | 
3 | CC1=CCC[C@@H]2[C@@](C)(CC/C(C)=C/Cn3c[n+](C)c4ncnc(N)c43)[C@H](C)CC[C@@]12C [AGELASINE B] | > 24 | 19 | 12 | 22 | 15 | 
4 | CC1=CCC[C@H]2[C@](C)(CC/C(C)=C/Cn3c[n+](C)c4ncnc(N)c43)[C@@H](C)CC[C@@]12C [AGELASINE A] | > 24 | 42 | 12 | > 50 | 14 | 
5 | C=C1CC[C@@H]2C(C)(C)CCC[C@@]2(C)[C@@H]1CC/C(C)=C/Cn1c[n+](C)c2ncnc(N)c21 [AGELASINE D] | > 24 | 19 | 14 | 36 | 18 | 
6 | COc1cccc2c1C(=O)c1c(O)c3c(c(O)c1C2=O)C[C@@](O)(C(=O)CO)C[C@@H]3O[C@H]1C[C@H](N)[C@H](O)[C@H](C)O1 [DOXORUBICIN] |  | 0.023 |  |  |  | 

Continued, in another order:

Row | IC50 [5] [µM] | Compound | IC50 [1] [µM] | zone of inhibition at 10 µg/disc [2] [mm] | IC50 [3] [µM] | zone of inhibition at 20 µg/disc [4] [mm] | growth inhibition (GI) [2]
7 | > 23 | CC1=CC(=O)C[C@H](C)[C@@]1(C)CC/C(C)=C/CC/C(C)=C/C[n+]1cn(C)c2ncnc(N)c21 | > 50 |  | > 50 |  | 
8 | > 19 | C/C(=C\Cn1c[n+](C)c2ncnc(N)c21)CC[C@]1(C)[C@@H](C)CC[C@@]2(C)C(COC(=O)c3ccc[nH]3)=CCC[C@@H]12 [AGELINE B] | > 50 | 9 | > 50 | 12 | 
9 | > 23 | CC1=CC(=O)C[C@@H]2[C@@](C)(CC/C(C)=C/C[n+]3cn(C)c4ncnc(N)c43)[C@H](C)CC[C@@]12C | > 50 |  | > 50 |  | 
10 | > 23 | CC1=CCC[C@H](C)[C@@]1(C)CCC(C)(O)CCC/C(C)=C/C[n+]1cn(C)c2ncnc(N)c21 (stereo partly specified) | > 50 |  | > 50 | 10 | 
11 | > 24 | C=C1CCCC(C)(C)[C@H]1CC/C(C)=C/CC/C(C)=C/C[n+]1cn(C)c2ncnc(N)c21 | > 50 | 10 | > 50 | 14 | 
12 | > 23 | CC1=CC(=O)C[C@H]2[C@](C)(CC/C(C)=C/C[n+]3cn(C)c4ncnc(N)c43)[C@@H](C)CC[C@@]12C | > 50 |  | > 50 |  | inactive
13 | > 24 | CC1=CCC[C@H](C)[C@@]1(C)CC/C(C)=C/CC/C(C)=C/Cn1c[n+](C)c2ncnc(N)c21 [AGELINE A] | 16 | 14 | 24 | 20 | 
